Screens from PubChem BioAssay.
Mdm2 ligase inh: inhibitors of human Mdm2 E3 ubiquitin ligase. actives 0.11% (n = 210,000). signal enhancement, % at 5 µM. Q00987. cell-based MDM2 ubiquitination luciferase reporter, 2 h; 0 = plate control, 100 = twice control, blank-subtracted;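 active = signal enhancement of 30% or more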;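 also: luminescence tracks abundance of the self-degrading MDM2-luciferase fusion protein; higher signal means inhibition of MDM2 E3 ligase activity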
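Material: stable MDM2–luciferase fusion reporter cells / Quantity: 2000 cells/well / Dosing: single 5 µM compound dose, 0.2% final DMSO / Buffer or medium: DMEM / Schedule: 4 h cell settling then 2 h compound exposure, 37 °C / Detection: luminescence with SteadyLite reagent, 15 min at room temperature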
TbHK1 inh: T. brucei hexokinase 1 inhibition. recombinant TbHK1, G6PDH-coupled NADH A340. inhibition, % at 10 µM. actives 0.11% (n = 220,000);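 active = inhibition of 50% or more in the single-dose primary screen; inactive = inhibition below 50%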
Wee1 degr inh: human Wee1 degradation inhibition, primary screen | P30291 | HeLa Luc-Wee1K328M stability, luciferase luminescence; 100% = proteasome inhibitor MG132 effect | reporter increase, % at 5 µM | actives 1.2% (n = 220,000);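 active = activation above the mean of all tested compounds plus 3 SD, set per screening run, cut at about 8.8% in these data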;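 also: cells exposed to compound for 20 h before luminescence read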
Hck Nef HTS: human Hck-Nef kinase inhibition; P08631; Recombinant Hck-YEEI plus Nef, Z-Lyte FRET kinase assay; inhibition, % at 20 µM; actives 0.68% (n = 220,000); AID 463187;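 active = Hck-Nef kinase inhibition above about 50%, limit read from the data; inactive = inhibition below that limit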
Target sequence (P08631 whole entry, looked up): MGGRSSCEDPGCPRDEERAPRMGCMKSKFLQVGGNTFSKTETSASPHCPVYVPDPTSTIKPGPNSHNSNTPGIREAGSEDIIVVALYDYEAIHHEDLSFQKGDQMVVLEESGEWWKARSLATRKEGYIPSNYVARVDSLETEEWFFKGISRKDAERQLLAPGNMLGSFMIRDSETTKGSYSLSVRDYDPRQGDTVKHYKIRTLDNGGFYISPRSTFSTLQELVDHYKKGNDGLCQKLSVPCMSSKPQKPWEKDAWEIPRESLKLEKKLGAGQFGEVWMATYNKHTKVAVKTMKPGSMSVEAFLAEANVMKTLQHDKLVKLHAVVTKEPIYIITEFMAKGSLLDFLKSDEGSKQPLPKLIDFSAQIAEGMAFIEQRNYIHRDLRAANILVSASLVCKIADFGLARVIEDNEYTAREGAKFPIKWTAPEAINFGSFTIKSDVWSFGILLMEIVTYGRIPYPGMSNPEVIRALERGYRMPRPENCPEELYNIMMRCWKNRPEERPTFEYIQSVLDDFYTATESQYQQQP
14-3-3 Bad inh: disrupts binding of bovine 14-3-3 zeta to phospho-Bad peptide; inhibition, % at 21.7 µM; P63103; actives 0.71% (n = 220,000); TR-FRET 14-3-3zeta/Dy647-pBad peptide displacement, 1 h;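 active = inhibition above about 70%, limit read from the data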
Each line names hits and unclear results; the compound was inactive in the other large screens; [ ] = another dose, or the depositor's remark. A selection: hits, their analogues and other compounds. The true share with any hit is near 2.7%.

O=C(/C=C/c1ccc(Br)cc1)c1ccc(NC(=O)c2ccco2)cc1	14-3-3 Bad inh 77[fluorescence artefact?]
Cc1cc(C)cc(N(CCC#N)C(=O)CSC2=Nc3ccccc3C3CC=NN23)c1 (stereo not given)	Wee1 degr inh 9.9
Cc1nc(-c2cccc(S(=O)(=O)N3CCCC(C)C3)c2)cs1 (stereo not given)	14-3-3 Bad inh 80.4
O=C(COC(=O)c1ccccc1NC(=O)C1CC1)c1ccc2c(c1)OCCO2	14-3-3 Bad inh 71.5
O=C(NCC1CCCO1)c1ccc(NS(=O)(=O)c2ccccc2)cc1 (stereo not given)	none
COc1cccc(NC(=O)N2CCN(S(C)(=O)=O)CC2)c1	none
CCOC(=O)C1CCN(Cc2ccc(F)cc2F)CC1	14-3-3 Bad inh 76.5
COCCSc1nnc(NC(=O)C(C)(C)C)s1	Wee1 degr inh 8.8 (no result: Mdm2 ligase inh)
CCN(C(=O)COc1ncnc2ccc(Br)cc12)C1CCS(=O)(=O)C1 (stereo not given)	none
CCOC(=O)CC(=O)Nc1ccc(Br)cc1C(=O)O	none
CCc1cccc(CC)c1NC(=O)/C(C#N)=C/c1ccccc1C(F)(F)F	none
O=C(CCCCCN1C(=O)c2ccccc2C1=O)NCc1ccccn1	14-3-3 Bad inh 76.8
CCOCC(=O)Nc1nnc(C2CCCCC2)s1	none
COc1cc(CN2CCC(C(=O)N3CCCC(C)C3)CC2)cc(Br)c1O (stereo not given)	14-3-3 Bad inh 79
CC1=NN(c2nc(-c3ccc(C)cc3)cs2)C(=O)C1N=Nc1ccc(C(N)=O)cc1 (stereo not given)	Wee1 degr inh 9.9
CN1CCN(S(=O)(=O)c2ccc(N3CCN(S(=O)(=O)/C=C/c4ccccc4)CC3)nc2)CC1	14-3-3 Bad inh 72
CC(CN1CCN(C)CC1)OC(=O)c1ccc(F)cc1 (stereo not given)	14-3-3 Bad inh 91
Cc1nn2c(Nc3ccccc3)c3c(nc2c1-c1ccccc1)CCC3	14-3-3 Bad inh 81.5
Cc1ccsc1C(=O)NCCC(c1ccccc1)c1ccccc1	none
Cn1c(=O)c2[nH]c(COc3ccc(C(C)(C)C)cc3)nc2n(C)c1=O	none
C/C=C/C(=O)OCC(=O)Nc1ccc(C)c(S(=O)(=O)N(C)C)c1	none
CC(CN1CCN(C)CC1)OC(=O)c1ccccc1 (stereo not given)	14-3-3 Bad inh 71
Cc1nn2c(NC(C)C)c3c(nc2c1-c1ccccc1)CCC3	none
CCCCCCCCCCCCCCCC[n+]1ccc(C(N)=O)cc1	TbHK1 inh 64, 14-3-3 Bad inh 79[fluorescence artefact?]
CC(C)NC(=O)c1cc(-c2cccs2)on1	14-3-3 Bad inh 70.8
COc1ccc(NC(=O)Nc2ccc(OC)cc2)cc1	none (no result: 14-3-3 Bad inh)
O=[N+]([O-])c1ccc(S(=O)(=O)N2CCN(Cc3c[nH]c4ccccc34)CC2)cc1	14-3-3 Bad inh 78.7
COc1ccc(OCCn2nnc(-c3ccc(Cl)cc3)n2)cc1	Wee1 degr inh 15.9
CCOC(=O)C1CCCCN1Cc1cccc(OC)c1OC (stereo not given)	14-3-3 Bad inh 75.8
CCC(c1nnnn1C1CCCC1)N1CCN(c2ccccc2F)CC1 (stereo not given)	none
O=C(Nc1ccc(Cl)cc1)Nc1nnc(-c2ccncc2)s1	none
COc1ccc2[nH]c3c4c(ccc3c2c1)C(=O)C=CC4=O	Mdm2 ligase inh 32, Wee1 degr inh 14
c1ccc2c(c1)oc1c(Nc3ccc4c(c3)OCCO4)ncnc12	14-3-3 Bad inh 76[fluorescence artefact?]
COc1cc(/C=C(\C#N)c2nc3ccc(C)cc3[nH]2)c([N+](=O)[O-])cc1OC	none
Cc1c(CCOC(=O)c2cc([N+](=O)[O-])cc([N+](=O)[O-])c2)sc[n+]1CCCCS(=O)(=O)[O-]	none
COC(=O)CCC(=O)OC1(C)C(=O)C2=CN(C(CO)CO)C(c3ccc(OC)cc3)=CC2=C(Br)C1=O (stereo not given)	none (no result: Wee1 degr inh)
COCCCn1c(=N)c(C(=O)NC2CCCCC2)cc2c(=O)n3ccccc3nc21	Hck Nef HTS active
CC(=O)Oc1ccc2c(=O)c(-c3nc4ccccc4s3)coc2c1	Wee1 degr inh 9.1
Cc1ccc(NC(=O)Nc2cccs2)c(Cl)c1	none
CCOc1ccc(OCC)c(N=c2oc3c(C)ncc(CO)c3cc2C(N)=O)c1	none
Cc1c(N2C(=O)C(=O)/C(=C(/O)c3ccc(Cl)cc3)C2c2ccccc2)c(=O)n(-c2ccccc2)n1C (stereo not given)	none (no result: Mdm2 ligase inh)
CCN(CC)CCCC(C)NC(=O)c1cccc(S(=O)(=O)N2CCc3ccccc32)c1 (stereo not given)	none
CCCC(c1nnnn1C1CCCC1)N1CCN(c2ccccc2F)CC1 (stereo not given)	14-3-3 Bad inh 81.5
CCOC(=O)c1ccc2nc(Nc3nc4ccc(F)cc4s3)sc2c1	none
CCN(CC)S(=O)(=O)c1cccc(C(=O)N[C@@H](C)c2nc3ccccc3[nH]2)c1	Wee1 degr inh 9.9
CSc1ccccc1NC(=O)c1cc(-c2cccs2)on1	Wee1 degr inh 9.4
COc1ccc(-n2c(SCc3ccc([N+](=O)[O-])cc3)nnc2-c2ccc(C)cc2)cc1	14-3-3 Bad inh 92[fluorescence artefact?]
CN(C)c1ccc(/C=N/NC(=O)c2ccccc2)cc1	none
COc1ccc(N2CCN(C(=O)Cn3nnc(-c4ccc(N(C)C)cc4)n3)CC2)cc1	14-3-3 Bad inh 76.7
CCOc1cc(/C=N/Nc2nc(-c3cccs3)c(NC(C)=O)s2)ccc1O	none
CCOC(=O)CC(NC(=O)Cn1nnc(-c2ccccc2F)n1)c1ccccc1Cl (stereo not given)	none
O=C(CCSc1ccccc1)Nc1nnc(-c2cccs2)o1	Wee1 degr inh 9.5
CCOc1ccc2nnnn2n1	none
CN(C(=O)c1ccc(C#N)cc1)c1nnc(-c2cnccn2)s1	none (no result: Mdm2 ligase inh)
COC(=O)Cc1[nH]n(-c2ccccc2)c(=O)c1C=Nc1ccc(C)cc1	none
CC(CN1CCN(C)CC1)OC(=O)c1cccc(Cl)c1 (stereo not given)	none (no result: Mdm2 ligase inh)
COc1ccc(N2CCN(S(=O)(=O)/C=C/c3ccccc3)CC2)cc1	Wee1 degr inh 9.3
COc1ccccc1CNc1nc(-c2cc(C)n(C)c2C)cs1	Hck Nef HTS 67.1, 14-3-3 Bad inh 96.2
Brc1ccc(Oc2ncc(CN3CCOCC3)s2)cc1	none
N#C/C(=C(/O)c1cccc(F)c1)c1nc2ccccc2s1	Wee1 degr inh 10.2 (no result: Mdm2 ligase inh)
CC(=O)c1ccc(N2C(=O)C3C(C2=O)C(C(=O)c2ccc(Cl)cc2)N2CCCC32)cc1 (stereo not given)	Wee1 degr inh 11
Nc1csnc1C(=O)O	14-3-3 Bad inh 78
O=S(=O)(NCc1c(Cl)cccc1Oc1ccccc1)c1ccc(F)cc1	none
Cc1cc(C)nc(S/C=C/C(=O)c2ccc(F)cc2)n1	Mdm2 ligase inh 59.2
CCN1CCc2c(OCC(=O)N3N=C(c4cccs4)CC3c3ccc(F)cc3)cccc2C1=O (stereo not given)	none
